From ChEMBL document CHEMBL3612021, “Structure-kinetics relationships of Capadenoson derivatives as adenosine A1 receptor agonists” (Eur J Med Chem, 2015)

Key:
[1] = target: T1, Adenosine receptor A1 (Homo sapiens) (UniProt P30542); test: Displacement of [3H]DPCPX from human adenosine A1 receptor expressed in CHO cell membranes assessed as association rate constant by competition association assay
T1 sequence (whole entry): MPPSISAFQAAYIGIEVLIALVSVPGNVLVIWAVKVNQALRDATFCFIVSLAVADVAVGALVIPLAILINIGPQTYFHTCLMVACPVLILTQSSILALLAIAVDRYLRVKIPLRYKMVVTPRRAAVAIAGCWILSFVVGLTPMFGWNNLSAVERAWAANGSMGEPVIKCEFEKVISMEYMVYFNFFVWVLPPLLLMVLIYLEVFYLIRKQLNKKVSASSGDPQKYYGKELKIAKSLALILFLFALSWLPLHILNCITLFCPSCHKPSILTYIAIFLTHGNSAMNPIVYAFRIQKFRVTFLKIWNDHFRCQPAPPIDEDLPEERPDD
Summary of the method: (§1)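 Competition association assay on CHO cell membranes stably expressing hA1, with [3H]DPCPX as tracer. kon and koff come from these association curves (n ≥ 3, ± SEM). Residence time is shown alongside koff and corresponds to 1/koff in minutes.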

[2] = target: Adenosine receptors; A1 & A3 (Homo sapiens) (UniProt P30542+P0DMS8); test: Selectivity for human adenosine A1 receptor expressed in CHO cell membranes over human adenosine A3 receptor expressed in CHO cell membrane; type: cell-based
[3] = target: T1, Adenosine receptor A1 (Homo sapiens); test: Displacement of [3H]DPCPX from human adenosine A1 receptor expressed in CHO cell membranes assessed as residence time by competition association assay; summary of the method: as §1
[4] = target: T2, Adenosine receptor A3 (Homo sapiens) (UniProt P0DMS8); test: Displacement of [3H]PSB11 from human adenosine A3 receptor expressed in CHO cell membranes at 1 uM by competition association assay
T2 sequence (whole entry): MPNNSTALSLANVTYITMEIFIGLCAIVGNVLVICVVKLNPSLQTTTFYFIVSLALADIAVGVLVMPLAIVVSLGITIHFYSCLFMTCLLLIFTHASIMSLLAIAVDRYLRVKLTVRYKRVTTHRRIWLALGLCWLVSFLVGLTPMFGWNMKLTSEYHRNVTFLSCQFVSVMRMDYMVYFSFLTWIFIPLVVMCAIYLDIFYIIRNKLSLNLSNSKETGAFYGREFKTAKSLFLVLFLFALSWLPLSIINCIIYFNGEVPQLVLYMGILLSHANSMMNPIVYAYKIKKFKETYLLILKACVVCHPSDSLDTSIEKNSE
Summary of the method: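 Single-point screen at 1 µM measuring displacement of specific [3H]PSB11 binding on CHO cell membranes stably expressing human A3 receptors.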

[5] = target: Adenosine receptor A2a (Homo sapiens) (UniProt P29274); test: Displacement of [3H]ZM241385 from human adenosine A2A receptor expressed in HEK293 cell membranes at 1 uM by competition association assay
[6] = target: T1, Adenosine receptor A1 (Homo sapiens); test: Displacement of [3H]DPCPX from human adenosine A1 receptor expressed in CHO cell membranes assessed as kinetic rate index by measuring ratio of binding at earlier and later time points by competition association assay
Summary of the method: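 Dual-point competition association assay with [3H]DPCPX on CHO membranes stably expressing hA1. Specific binding is read at two time points in the presence of the test ligand. KRI is the ratio of binding at the earlier to the later time point (n = 2; both values reported).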

[7] = target: T1, Adenosine receptor A1 (Homo sapiens); test: Agonist activity at human adenosine A1 receptor expressed in CHO cell membranes by [35S]GTPgammaS binding assay relative to 100 uM CPA; type: functional
Summary of the method: (§2)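 CHO-hA1 membrane homogenates (3 µg) equilibrated 30 min at 25 °C in 50 mM Tris, 100 mM NaCl, 5 mM MgCl2, 1 mM EDTA, 1 mM DTT, 0.05% BSA, pH 7.4, with 3 µM GDP, saponin and ligand over a concentration range. [35S]GTPγS then added (final 0.3 nM) and incubated 90 min at 25 °C. Filtration on GF/B, ice-cold washes, scintillation counting. n = 3.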

[8] = target: T1, Adenosine receptor A1 (Homo sapiens); test: Displacement of [3H]DPCPX from human adenosine A1 receptor expressed in CHO cell membranes assessed as dissociation rate constant by competition association assay; summary of the method: as §1
[9] = target: T1, Adenosine receptor A1 (Homo sapiens); test: Displacement of [3H]DPCPX from human adenosine A1 receptor expressed in CHO cell membranes at 1 uM by competition association assay
[10] = target: T3, Adenosine receptor A2b (Homo sapiens) (UniProt P29275); test: Displacement of [3H]PSB603 from human adenosine A2B receptor expressed in CHO cell membranes at 1 uM by competition association assay
T3 sequence (whole entry): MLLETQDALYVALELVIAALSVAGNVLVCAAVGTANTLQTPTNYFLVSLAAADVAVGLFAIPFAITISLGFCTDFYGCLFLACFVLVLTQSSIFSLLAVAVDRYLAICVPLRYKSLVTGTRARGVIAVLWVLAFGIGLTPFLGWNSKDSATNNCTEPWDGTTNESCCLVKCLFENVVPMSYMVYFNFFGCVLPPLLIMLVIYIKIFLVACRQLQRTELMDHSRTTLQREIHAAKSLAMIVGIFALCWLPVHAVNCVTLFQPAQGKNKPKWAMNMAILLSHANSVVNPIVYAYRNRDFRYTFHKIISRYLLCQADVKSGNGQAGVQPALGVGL
Summary of the method: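 Single-point test at 1 µM measuring percent displacement of specific [3H]PSB603 binding on CHO membranes stably expressing human A2B receptors.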

[11] = target: T4, Adenosine receptor A1 (Homo sapiens, UniProt P30542); test: Agonist activity at human adenosine A1 receptor expressed in CHO cell membranes by [35S]GTPgammaS binding assay; type: functional; summary of the method: as §2
T4 sequence (P30542 whole entry): T1 sequence (whole entry)

Sequence of Adenosine receptor A2a (Homo sapiens) (P29274 whole entry): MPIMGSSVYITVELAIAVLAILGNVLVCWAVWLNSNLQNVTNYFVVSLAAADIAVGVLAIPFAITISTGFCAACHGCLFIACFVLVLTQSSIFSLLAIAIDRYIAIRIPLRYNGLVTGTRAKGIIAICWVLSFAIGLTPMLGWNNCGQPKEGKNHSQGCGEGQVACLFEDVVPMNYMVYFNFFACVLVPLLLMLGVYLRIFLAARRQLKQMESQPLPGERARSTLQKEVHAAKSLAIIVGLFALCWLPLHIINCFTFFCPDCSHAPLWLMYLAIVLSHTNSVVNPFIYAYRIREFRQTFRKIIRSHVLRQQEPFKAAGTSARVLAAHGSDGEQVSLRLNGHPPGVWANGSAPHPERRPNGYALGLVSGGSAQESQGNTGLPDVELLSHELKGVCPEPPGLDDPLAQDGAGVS

SMILES	K [1]	Selectivity ratio [2]	TIME [3]	inhibition [4]	inhibition [5]	Ratio [6]	Emax [7]	K [8]	inhibition [9]	inhibition [10]	EC50 [11]
N#Cc1c(N)nc(SCc2csc(-c3ccc(Cl)cc3)n2)c(C#N)c1-c1ccc(OCCO)cc1 [CAPADENOSON]	2.4 ×10⁷ /M/min	> 100	0.463 h	1.2%	0%	1.42	97%	0.036 min⁻¹	> 80%	2.5%	1.1 nM
COc1ccc(-c2c(C#N)c(N)nc(SCc3csc(N4CCOCC4)n3)c2C#N)cc1	–	> 100	–	51%	0%	1.12	104%	–	> 80%	0%	1.9 nM
COc1ccc(-c2c(C#N)c(N)nc(SCc3csc(-c4ccccn4)n3)c2C#N)cc1	–	> 100	–	22%	0%	1.08	99%	–	> 80%	0%	7.6 nM
COc1ccc(-c2c(C#N)c(N)nc(SCc3csc(-c4ccc(Cl)cc4)n3)c2C#N)cc1	2.6 ×10⁶ /M/min	> 100	2.2 h	19%	5.8%	2.55	83%	0.0076 min⁻¹	> 80%	20%	2.9 nM
COc1ccc(-c2c(C#N)c(N)nc(SCc3cscn3)c2C#N)cc1	–	> 100	–	50%	0%	1	55%	–	–	–	1.5 nM
COc1ccc(-c2c(C#N)c(N)nc(SCc3csc(-c4ccccc4)n3)c2C#N)cc1	–	> 100	–	27%	0%	1.23	105%	–	> 80%	63%	1.9 nM
